Screens as filed in PubChem BioAssay.
An excerpt weighted towards active compounds, which were near 0.72% of everything screened.
mIAP act: mouse IAP activation | muIAP, CDP-Star luminescence, 30 min; hits give high values; 1 = vehicle-only enzyme signal, 0 = enzyme-free wells | activation factor at 10 µM | 0.24% of 330,000 active;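 active = activation factor of at least 2 at 20 µM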
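Assay system: mouse IAP enzyme; reagent: chemiluminescent substrate CDP-Star; dosing: test compounds delivered from DMSO solution; schedule: 30 min at room temperature; measured by: luminescence from enzymatic CDP-Star hydrolysis; controls: DMSO-only wells and no-enzyme negative control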
bIAP act: increases bovine intestinal alkaline phosphatase activity. purified bovine IAP, CDP-star luminescence, 30 min; hits give high values; fold of DMSO-control signal, blank-subtracted. activation factor at 20 µM. 0.17% of 200,000 active. AID 1016;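 active = activation factor of 2 or more at 20 µM, a signal rise over negative controls twice the positive control's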
hIAP inh: blocks human intestinal alkaline phosphatase; inhibition, % at 10 µM; 0.12% of 330,000 active; purified IAP, CDP-Star luminescence, 30 min; P09923;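 active = inhibition reaching a set limit with compound at 10 µM in the primary screen, cut at about 35% in these data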
Target sequence (P09923 whole entry, looked up): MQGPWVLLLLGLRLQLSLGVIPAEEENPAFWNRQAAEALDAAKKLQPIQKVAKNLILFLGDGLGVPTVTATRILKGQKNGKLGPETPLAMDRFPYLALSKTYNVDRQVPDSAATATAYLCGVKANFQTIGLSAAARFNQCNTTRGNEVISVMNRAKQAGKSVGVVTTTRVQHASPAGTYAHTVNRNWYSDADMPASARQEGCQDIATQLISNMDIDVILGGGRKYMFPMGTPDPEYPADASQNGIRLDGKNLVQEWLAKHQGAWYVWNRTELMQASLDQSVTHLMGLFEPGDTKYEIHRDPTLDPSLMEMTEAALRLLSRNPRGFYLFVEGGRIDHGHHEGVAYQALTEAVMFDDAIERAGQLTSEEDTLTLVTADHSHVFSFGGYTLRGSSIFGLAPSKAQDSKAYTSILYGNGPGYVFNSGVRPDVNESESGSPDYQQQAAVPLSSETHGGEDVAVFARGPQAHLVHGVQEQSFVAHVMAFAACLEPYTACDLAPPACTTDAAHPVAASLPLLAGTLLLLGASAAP
bIAP inh: intestinal alkaline phosphatase (bovine) inhibition. purified bovine IAP, CDP-star luminescence, 30 min. inhibition, % at 20 µM. 190,000 tested, under 10 active;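 active = over 50% inhibition of intestinal alkaline phosphatase at 20 µM in the single-dose screen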
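test system = bovine IAP enzyme | medium = DEA buffer 100 mM, pH 9.8, with MgCl2 1.0 mM, ZnCl2 0.02 mM | detection = luminescence | dosing = single compound dose of 20 µM, 2% DMSO final | incubation = 30 min reaction at room temperature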
hIAP activ: human IAP activation; P09923; purified human IAP, CDP-Star luminescence, 30 min; hits give high values; 1 = vehicle-only enzyme, 0 = enzyme-free background; activation factor at 10 µM; 0.16% of 330,000 active; AID 2524;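 active = activation factor of the enzyme at least 2-fold when tested at 20 µM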
mIAP block: blocks mouse intestinal alkaline phosphatase | purified mouse IAP, CDP-Star luminescence, 30 min | inhibition, % at 10 µM | 0.2% of 330,000 active | AID 2806;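 active = inhibition of at least 40% at 10 µM in the primary screen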
A number is an active result; i = inactive; nt = no result given.

SMILES	mIAP act	bIAP act	hIAP inh	bIAP inh	hIAP activ	mIAP block
c1ccc(N2N=C(c3cccs3)CC2c2ccco2)cc1 (stereo unspecified)	2.08	i	i	i	i	i
O=C(CSc1nnc(-c2ccc(C(F)(F)F)cn2)s1)c1ccc(Cl)cc1	i	nt	i	nt	i	i
COc1ccc(NC(=O)Nc2ccc3c(c2)C(=O)N([C@H](C)CO)C[C@H](C)[C@@H](CN(C)C(=O)NC2CCCCC2)O3)cc1	2.39	nt	i	nt	i	i
O=C(NCC(c1ccco1)N1CCN(c2ccccc2)CC1)C(=O)NC1CC1 (stereo unspecified)	i	nt	i	nt	i	i
C[C@H]1CN([C@@H](C)CO)C(=O)c2cccc(NC(=O)Nc3ccc(C(F)(F)F)cc3)c2O[C@@H]1CN(C)S(=O)(=O)c1ccc(Cl)cc1	2.11	nt	i	nt	i	i
C=CCN1C(=O)/C(=C/c2ccc(-c3ccc(F)cc3)o2)SC1=S	i	nt	36.7	nt	i	i
O=C(O)c1c2c(nc3ccc(S(=O)(=O)N4CCC(C(=O)NC5CCCCCC5)CC4)cc13)CCCC2	i	i	i	i	i	i
CC(C)(CNC(=O)c1cc2c(s1)CCCC2)N1CCOCC1	i	nt	i	nt	i	i
COc1ccc(NS(=O)(=O)c2ccc3oc(SC(C)C(N)=O)nc3c2)cc1 (stereo unspecified)	i	nt	i	nt	i	i
C[C@H](CO)N1C[C@H](C)[C@H](CN(C)S(=O)(=O)c2cn(C)cn2)Oc2ccc(NC(=O)Nc3ccc(C(F)(F)F)cc3)cc2CC1=O	2.69	nt	i	nt	i	i
COc1cc(/C=C2/SC(=S)N(CC(=O)O)C2=O)ccc1OCC(=O)Nc1ccc(C)c(C)c1	i	nt	i	nt	i	i
Cc1ccc(C(NC(=O)NC(C)c2ccccc2)C(Cl)(Cl)Cl)cc1F (stereo unspecified)	14	i	i	i	i	i
CC(NC(=O)c1ccco1)C(=O)OCc1cccc(C(F)(F)F)c1 (stereo unspecified)	i	nt	i	nt	i	i
CCC(C(=O)NC1CCCC1)N(Cc1cccs1)C(=O)Cn1nnc(-c2ccc(OC)c(OC)c2)n1 (stereo unspecified)	2.1	i	i	i	i	i
O=C1CC(c2ccccc2)Oc2cc(O)cc(O)c21 (stereo unspecified)	i	nt	i	nt	i	i
O=C1/C(=C/c2ccc(N3CCOCC3)o2)SC(=Nc2ccccc2)N1CCc1c[nH]c2ccccc12	i	i	43	i	i	i
COC(=O)c1cc(NC(=O)C2CCCN(S(=O)(=O)c3c(C)n[nH]c3C)C2)cc(C(=O)OC)c1 (stereo unspecified)	i	i	i	i	i	i
COc1cccc(C(O)c2nc3ccccc3n2C(C)C)c1 (stereo unspecified)	i	2.1	i	i	i	i
COc1cc(NC(=O)C2CCN(S(=O)(=O)c3ccc(Cl)cc3)CC2)ccc1-n1cnnn1	2.31	i	i	i	i	i
CCCNc1c(NC(=O)c2ccc3c(c2)OCO3)c(=O)oc2ccccc12	i	nt	i	nt	i	i
CC(C)(C)OC(=O)NCCCCCc1cn([C@@H](CO)C(=O)NCCCCCCCCCCC(=O)N2CCN(C(=O)OC(C)(C)C)CC2)nn1	i	nt	i	nt	i	i
C[C@H]1CN([C@@H](C)CO)C(=O)c2cc(NC(=O)C3CCCCC3)ccc2O[C@H]1CN(C)Cc1ccc(-c2ccccc2)cc1	i	nt	i	nt	i	i
CCc1ccc(C(C(=O)NCc2ccc(OC)cc2)N(CCOC)C(=O)Cc2cccs2)cc1 (stereo unspecified)	i	i	i	i	i	i
COC(CNC(=O)CNC(=S)N(CCCN1CCOCC1)Cc1cccs1)OC	i	i	i	i	i	i
CN(CC(=O)Nc1ccc(SC(F)F)cc1)C1CCCCC1	i	i	i	i	i	i
SMILES	mIAP act	bIAP act	hIAP inh	bIAP inh	hIAP activ	mIAP block
CCCCCCc1ccc(N2C[C@H](Cc3ccccc3)[C@@H](CC(=O)NCc3ccc(OC)cc3)C2=O)cc1	i	nt	i	nt	i	i
Oc1ccc(/C=N/NC(=S)Nc2cccnc2)cc1O	i	i	i	i	i	79
CCC(C)NC(=O)C1CCN(C(=O)N(C)C)CC1 (stereo unspecified)	i	i	i	i	i	i
CC1CCCCC1NC(=S)Nc1cccc(S(=O)(=O)N(C)C)c1 (stereo unspecified)	2.92	i	i	i	i	i
Cc1ccc(NC(=O)CSc2nc3ccccc3c(=O)n2CCCN2CCCCC2)cc1Cl	i	2.6	i	i	i	i
Cc1cccc(NC(=S)NNC(=O)Cc2ccccc2)c1	i	i	i	i	i	i
CCOc1ccc(-c2n[nH]c(=S)o2)cc1	i	i	i	i	i	44
O=C(NC1CC2CCC(C1)N2C(=O)NC1CCCCC1)NC12CC3CC(CC(C3)C1)C2 (stereo unspecified)	i	i	i	i	i	i
COc1ccc(OC)c(C(=O)NC(CC(N)=O)c2ccc(NCc3ccc(F)c(F)c3)c([N+](=O)[O-])c2)c1 (stereo unspecified)	i	nt	i	nt	i	48
COc1ccccc1Nc1cc(C)nc(Nc2ccccc2OC)n1	i	nt	i	nt	i	i
O=C1c2ccccc2S(=O)(=O)c2cc(N3CCC(C(=O)N4CCCCC4)CC3)ccc21	i	nt	i	nt	i	i
